We go through 9 molecules from ChEMBL document CHEMBL3603777, “Carbon nanotubes supported tyrosinase in the synthesis of lipophilic hydroxytyrosol and dihydrocaffeoyl catechols with antiviral activity against DNA and RNA viruses” (Bioorg Med Chem, 2015).

The test system of data set [1] is Human poliovirus 1 strain Sabin. Briefly: Antiviral activity against Poliovirus type 1 Sabin VR-1562 infected in African green monkey Vero cells assessed as inhibition of virus-induced plaque formation/cytopathogenicity. Format: functional. The settings on record: Enterovirus C, VR-1562, Vero; read-out: ID50 (the source's name). The essentials: (§1)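 Cell monolayers infected at MOI 0.1 and treated with compound at 25 to 200 μg/mL. Compounds dissolved in DMSO, diluted in maintenance medium (DMEM, 2% heat-inactivated FCS), final DMSO at most 0.01%. Acyclovir is the reference. ID50 is the concentration giving 50% reduction of plaque formation or virus-induced cytopathogenicity, from dose–response curves by linear regression. Values are the mean of three separate assays.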

The subject of the next data set is Coxsackievirus B3. Briefly: Antiviral activity against Coxsackie type B3 virus VR-1034 infected in African green monkey Vero cells assessed as inhibition of virus-induced plaque formation/cytopathogenicity. Format: functional. The settings on record: Enterovirus B, VR-1034, Vero; read-out: ID50 (the source's name). The essentials: as §1
In general terms: Protection from cytopathic effect is a common read-out in antiviral testing.

For another data set, the system named is Echovirus E9. The data set is described as follows: Antiviral activity against Human echovirus type 9 VR-1050 infected in African green monkey Vero cells assessed as inhibition of virus-induced plaque formation/cytopathogenicity. Format: functional. The settings on record: Enterovirus B, VR-1050, Vero; read-out: ID50 (the source's name). The essentials:
as §1

Data set [2] relates to Human alphaherpesvirus 1. The data set is described as follows: Antiviral activity against Herpes simplex type 1 VR-260 infected in African green monkey Vero cells assessed as inhibition of virus-induced plaque formation/cytopathogenicity. It counts as functional. The settings on record: Human alphaherpesvirus 1, VR-260, Vero; read-out: ID50 (the source's name). The essentials:
as §1

The test system of another data set is Human alphaherpesvirus 2. The data set is described as follows: Antiviral activity against Herpes simplex type 2 VR-734 infected in African green monkey Vero cells assessed as inhibition of virus-induced plaque formation/cytopathogenicity. The settings on record: Human alphaherpesvirus 2, VR-734, Vero; read-out: ID50 (the source's name). It counts as functional. The essentials:
as §1

A further data set concerns Human adenovirus 2. Briefly: Antiviral activity against Adenovirus type 2 VR-1080 infected in human Hep2 cells assessed as inhibition of virus-induced plaque formation/cytopathogenicity. It counts as functional. The settings on record: Human mastadenovirus C, VR-1080, HEp-2; read-out: ID50 (the source's name). The essentials: as §1
The next data set deals with Human adenovirus 5. Briefly: Antiviral activity against Adenovirus type 5 VR-1523 infected in human Hep2 cells assessed as inhibition of virus-induced plaque formation/cytopathogenicity. Format: functional. The settings on record: Human mastadenovirus C, VR-1523, HEp-2; read-out: ID50 (the source's name). The essentials:
as §1

Another data set has as its system Cytomegalovirus. Briefly: Antiviral activity against Cytomegalovirus VR-538 infected in human HFF1 cells assessed as inhibition of virus-induced plaque formation/cytopathogenicity. It counts as functional. The settings on record: Human betaherpesvirus 5, VR-538, HFF-1; read-out: ID50 (the source's name). The essentials:
as §1

A short description of data set [3]: Cytotoxicity against African green monkey Vero cells after 24 hrs by MTT assay. It counts as cell-based. The settings on record: chlorocebus sabaeus. (In general: Tetrazolium assays rely on reduction of a dye to a coloured formazan, in cell work by metabolically active cells.)
Data set [4] is described as follows: Cytotoxicity against human Hep2 cells after 24 hrs by MTT assay. It counts as cell-based, HEp-2.
Data set [5] is described as follows: Cytotoxicity against human HFF1 cells after 24 hrs by MTT assay. Format: cell-based, HFF-1.
Data set [6] relates to Human alphaherpesvirus 1. The data set is described as follows: Antiviral activity against Herpes simplex type 1 VR-260 infected in African green monkey Vero cells assessed as inhibition of virus replication at 5 times ID50 treated 1 hr after virus adsorption period measured after 12 hrs by plaque assay. It counts as functional, organism-based. The essentials:
(§2)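 Confluent Vero monolayers infected with HSV-1 at MOI 0.1, 2 h adsorption at 4 °C for synchronous replication. Inoculum then removed and fresh medium with or without compound added at various times after adsorption. Incubation at 37 °C for 12 h, cultures frozen, virus yield titrated by plaque assay. Mean ± SEM of three separate assays.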

The test system of data set [7] is Human alphaherpesvirus 1. The data set is described as follows: Antiviral activity against Herpes simplex type 1 VR-260 infected in African green monkey Vero cells assessed as inhibition of virus replication at 5 times ID50 treated 2 hrs after virus adsorption period measured after 12 hrs by plaque assay. Format: functional, organism-based. The essentials:
as §2

The subject of data set [8] is Human alphaherpesvirus 1. Briefly: Antiviral activity against Herpes simplex type 1 VR-260 infected in African green monkey Vero cells assessed as reduction of virus yield at 5 times ID50 treated 2 hrs after virus adsorption period measured after 12 hrs by plaque assay. Format: functional, organism-based. The essentials: as §2
Data set [9] has as its system Human alphaherpesvirus 1. The data set is described as follows: Inhibition of Herpes simplex type 1 VR-260 adsorption in African green monkey Vero cells assessed as cell-associated viral activity at 5 times ID50 after 120 mins by plaque assay. It counts as functional, organism-based. The essentials:
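Infective center assay. HSV-1 (10⁶ PFU/mL) preincubated 60 min at 37 °C with compound, chilled to 4 °C, then added to a Vero suspension (10⁶ cells/mL) precooled ≥1 h at 4 °C. Adsorption for 120 min at 4 °C. Cells washed three times with cold DMEM, serially diluted and plaque assayed for cell-associated virus.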

Data set [10] relates to Human alphaherpesvirus 1. Briefly: Antiviral activity against Herpes simplex type 1 VR-260 infected in African green monkey Vero cells assessed as virucidal activity at 5 times ID50 after 1 hr by plaque assay. It counts as functional, organism-based. The essentials: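 HSV-1 suspension (10⁶ PFU/mL) mixed 1:1 by volume with DMEM containing compound at 5× ID50, held 1 h at 37 °C. Residual infectivity measured by plaque assay on Vero cells after diluting below the inhibitory concentration.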

Data set [11] has as its system Human alphaherpesvirus 1. The data set is described as follows: Antiviral activity against Herpes simplex type 1 VR-260 infected in African green monkey Vero cells assessed as protection of host cells from viral infection […] by plaque assay. It counts as functional, organism-based.

Values after ≈ are worked out from the molar mass of the structure shown. Active and inactive are the calls of the source. No cut-off for these calls is given here.

For the molecule `COC(=O)CCc1ccc(O)c(O)c1`, the IC50 (in data set [1]; in the data set with Coxsackievirus B3; in the data set on Echovirus E9; in the data set on Human alphaherpesvirus 1 [2]; in the data set with Human alphaherpesvirus 2; in the data set with Human adenovirus 2) was over 100 µg/mL throughout. For the same molecule, the values for the IC50 with Human adenovirus 5 and in the data set on Cytomegalovirus were over 100 µg/mL and 100 µg/mL (≈ 510 µM), respectively. Further, the CC50 at 24 h in [3], in data set [4] and in data set [5] was 100 µg/mL (≈ 510 µM) each time.

For `CCCCC(=O)OCCc1ccc(O)c(O)c1`, the IC50 in data set [1] is over 25 µg/mL; in the data set with Coxsackievirus B3, over 25 µg/mL; in the data set on Echovirus E9, over 25 µg/mL; in the data set on Human alphaherpesvirus 1 [2] it was 25 µg/mL (≈ 105 µM); in the data set on Human adenovirus 2, over 25 µg/mL; in the data set on Human adenovirus 5, over 25 µg/mL. Besides, in the data set with Cytomegalovirus, the IC50 was over 25 µg/mL. Further, the cytotoxic concentration (CC50) at 24 h in data set [3], in [4] and in data set [5] was 25 µg/mL (≈ 105 µM) in each case.

With `O=C(O)CCc1ccc(O)c(O)c1` [DIHYDROCAFFEIC ACID], the IC50 (in data set [1]; in the data set with Coxsackievirus B3; in the data set with Echovirus E9; in the data set on Human alphaherpesvirus 1 [2]; in the data set on Human adenovirus 2; with Human adenovirus 5) was over 200 µg/mL throughout. Further, in the data set on Cytomegalovirus, the IC50 was over 200 µg/mL. Moreover, the cytotoxic concentration (CC50) at 24 h in [3], in data set [4] and in data set [5] was over 200 µg/mL in each case.

Consider `CCCCOC(=O)CCc1ccc(O)c(O)c1`, for which the IC50 is over 200 µg/mL in data set [1]; 100 µg/mL (≈ 420 µM) in the data set with Coxsackievirus B3; over 200 µg/mL with Echovirus E9; over 200 µg/mL in the data set with Human alphaherpesvirus 1 [2]; over 200 µg/mL in the data set with Human alphaherpesvirus 2; over 200 µg/mL with Human adenovirus 2. Moreover, the IC50 in the data set with Human adenovirus 5 was over 200 µg/mL; in the data set on Cytomegalovirus, 25 µg/mL (≈ 105 µM). Further, the CC50 at 24 h in data set [3] was 200 µg/mL (≈ 839 µM); in [4] it was 200 µg/mL (≈ 839 µM); in data set [5], 100 µg/mL (≈ 420 µM).

With `CCCOC(=O)CCc1ccc(O)c(O)c1`, the IC50 (in [1]; in the data set on Coxsackievirus B3; in the data set on Echovirus E9; in the data set on Human alphaherpesvirus 1 [2]; in the data set with Human adenovirus 2; in the data set on Human adenovirus 5) was over 200 µg/mL throughout. Further, the CC50 at 24 h in data set [3] and in data set [4] was over 200 µg/mL each time.

Take `CC(=O)OCCc1ccc(O)c(O)c1`: the IC50 was over 100 µg/mL in data set [1]; 50 µg/mL (≈ 255 µM) with Coxsackievirus B3; over 100 µg/mL with Echovirus E9; 20 µg/mL (≈ 102 µM) in the data set with Human alphaherpesvirus 1 [2]; 40 µg/mL (≈ 204 µM) with Human alphaherpesvirus 2; over 50 µg/mL with Human adenovirus 2. Also, the IC50 in the data set on Human adenovirus 5 and in the data set with Cytomegalovirus was over 50 µg/mL in each case. The CC50 at 24 h was 100 µg/mL (≈ 510 µM) in [3], 50 µg/mL (≈ 255 µM) in data set [4] and 50 µg/mL (≈ 255 µM) in [5].

With `CCCC(=O)OCCc1ccc(O)c(O)c1` [HYDROXYTYROSOL BUTANOATE], the IC50 in data set [1] is over 100 µg/mL; in the data set with Coxsackievirus B3, over 100 µg/mL; in the data set on Echovirus E9, over 100 µg/mL; in the data set on Human alphaherpesvirus 1 [2] it was over 100 µg/mL; in the data set on Human alphaherpesvirus 2, 100 µg/mL (≈ 446 µM); in the data set on Human adenovirus 2, over 100 µg/mL. Further, the IC50 with Human adenovirus 5 and with Cytomegalovirus was over 100 µg/mL throughout. Besides, the CC50 at 24 h in data set [3], in data set [4] and in [5] was 100 µg/mL (≈ 446 µM) each time.

As to `CCC(=O)OCCc1ccc(O)c(O)c1`, the IC50 in data set [1] is over 40 µg/mL; in the data set with Coxsackievirus B3, over 40 µg/mL; in the data set with Echovirus E9, over 40 µg/mL; with Human alphaherpesvirus 1 [2] it was 20 µg/mL (≈ 95.1 µM); in the data set with Human alphaherpesvirus 2, 40 µg/mL (≈ 190 µM); in the data set on Human adenovirus 2 it was over 40 µg/mL. Besides, the IC50 in the data set with Human adenovirus 5 and in the data set with Cytomegalovirus was over 40 µg/mL in each case. The CC50 at 24 h in [3], in data set [4] and in data set [5] was 40 µg/mL (≈ 190 µM) each time.

For the molecule `CCOC(=O)CCc1ccc(O)c(O)c1`, the IC50 in [1] is over 75 µg/mL; in the data set on Coxsackievirus B3, 20 µg/mL (≈ 95.1 µM); with Echovirus E9 it was over 75 µg/mL; with Human alphaherpesvirus 1 [2], 15 µg/mL (≈ 71.4 µM); with Human alphaherpesvirus 2 it was 60 µg/mL (≈ 285 µM); in the data set with Human adenovirus 2, over 40 µg/mL. For the same molecule, the figures for the IC50 with Human adenovirus 5 and with Cytomegalovirus were over 40 µg/mL and 40 µg/mL (≈ 190 µM), respectively. Moreover, the CC50 at 24 h in [3] is 75 µg/mL (≈ 357 µM); in data set [4] it was 40 µg/mL (≈ 190 µM); in data set [5], 40 µg/mL (≈ 190 µM). The result with Human alphaherpesvirus 1 [6] and in the data set on Human alphaherpesvirus 1 [8] was Active. Further, the result with Human alphaherpesvirus 1 [7], with Human alphaherpesvirus 1 [10] and in the data set on Human alphaherpesvirus 1 [11] was inactive. In the data set on Human alphaherpesvirus 1 [9], the inhibition result was “inactive”.

As usually defined, the CC50 is the concentration at which the toxic effect on the cells reaches its halfway point.
